# Screens deposited in PubChem BioAssay by several laboratories.
# This is a sample that favours compounds with a hit; in the whole collection about 3.1% have one here.
# Hsp70 act: switches on Hsp70 transcription; activation, % at 10 µM; HeLa Hsp70 promoter luciferase reporter, luminescence; scaled: vehicle 0, proteasome-inhibitor control 100%; AID 1203; hit rate 0.04% among 200,000;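 active means activation above the mean across all tested compounds plus 3 SD, cutoff set per campaign, cut at about 5.5% in these data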;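 further: 100% = MG132 at 30 µM as the positive control and 0% = DMSO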
# HSF-1 act: increases HSF-1 driven luciferase reporter signal. NIH3T3-HGL HSF-1 luciferase reporter, MG132, 8 h; 100% = twice DMSO control signal. activation, % at 9 µM. hit rate 1.7% among 300,000. AID 504408;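 active means mean replicate activation of at least 50% with a set share of replicates each reaching 50%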;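 further: 0% = median of the neutral control wells and 100% = twice that signal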
# Tb hexokinase: T. brucei hexokinase 1 inhibition; inhibition, % at 10 µM; recombinant TbHK1, G6PDH-coupled NADH A340; hit rate 0.11% among 220,000; AID 1430;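 active means inhibition of 50% or more in the single-dose primary screen; inactive means inhibition below 50%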
# HSP90 refold inh: blocks HSP90-mediated luciferase refolding in reticulocyte lysate | inhibition, % at 5.6 µM | hit rate 0.91% among 290,000 | Rabbit reticulocyte lysate, luciferase refolding luminescence, 3 h | AID 1789;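 active means inhibition above the screen-wide mean plus 3 SD, computed separately per campaign, cut at about 16% in these data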;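 further: 0% = DMSO wells and 100% = 60 µM geldanamycin wells; inhibitors lower the luminescence because luciferase stays unfolded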
# HKDC1 inhibitor: blocks human hexokinase HKDC1 activity | Q2TB90 | recombinant HKDC1, G6PDH/diaphorase resazurin coupled fluorescence | inhibition, % at 20 µM | hit rate 0.16% among 340,000 | AID 493160;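 active means inhibition above about 35% when tested at 20 µM, limit read from the data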;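 further: plate controls were DMSO wells with enzyme for no effect and DMSO wells lacking enzyme for full effect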
#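 Incubation: 90 min at room temperature in dark / Material: recombinant HKDC1 (HK5) hexokinase enzyme, produced in-house / Quantity: enzyme 5 µg/mL final / Compound: one dose of 20 µM, 1% DMSO / Reagent: glucose and ATP substrates / Buffer or medium: Tris pH 8.0 buffer with MgCl2, Tween-20, BSA, BME / Technique: resorufin fluorescence at 613 nm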
# HSF1 inhib: HSF1 inhibition; NIH3T3-HGL HSE-luciferase, MG132-induced, luminescence 8 h; hits give low values; activity change, negative = inhibition, % at 7.5 µM (by protocol); hit rate 0.77% among 300,000;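 active means more than half of replicate wells show activity change below -50%, luminescence cut by over half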;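 further: luciferase reports HSF-1 transcriptional activity via heat shock element; 0% = median of DMSO wells and -100% = zero luminescence signal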
# HKDC1 act conf: confirmation of human HKDC1 activators | inhibition, % at 20 µM | recombinant HKDC1, G6PDH/diaphorase resazurin fluorescence; hits give low values | shares compounds with HKDC1 inhibitor | AID 504708 | hit rate 14% among 740;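 active means inhibition at or below a set negative limit, negative inhibition meaning the enzyme was activated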
# * = called active by the depositor; . = not tested or not shown.
SMILES,Hsp70 act,HSF-1 act,Tb hexokinase,HSP90 refold inh,HKDC1 inhibitor,HSF1 inhib,HKDC1 act conf
O=C(O)c1cc(O)c2c(c1)[C@@H]([C@H]1c3cc(C(=O)O)cc(O)c3C(=O)c3c(O[C@@H]4O[C@H](CO)[C@@H](O)[C@H](O)[C@H]4O)cccc31)c1cccc(O[C@@H]3O[C@H](CO)[C@@H](O)[C@H](O)[C@H]3O)c1C2=O,.,.,.,.,79.8*,.,34.1
O=C(CS(=O)CC(=O)NC12CC3CC(CC(C3)C1)C2)Nc1ccc(F)cc1 (configuration not stated),.,8.2,.,-2.1,-6.3,-2.0,.
COc1ccc(C(=O)/C=C/Sc2nc3ccccc3o2)cc1,.,92.6*,-11.4,-0.7,37.9*,72.6,4.0
Cc1ccccc1OCCCN1C(=O)C(=O)c2cccc(C)c21,-0.1,6.6,-1.5,-3.7,36.8*,2.6,-6.2
Cn1cnnc1SC1c2cccc3cccc(c23)C1NS(=O)(=O)c1ccccc1 (configuration not stated),-0.1,24.3,32.9,-1.1,-49.1,6.2,-64.0*
Cc1ccc(C)c(C(=O)Cn2ncc(Cl)c(Cl)c2=O)c1,-0.4,8.7,8.8,-6.3,9.5,20.4,.
CCOC(=O)c1sc(NC(=O)c2cc3ccccc3o2)nc1C,-0.6,44.1,-8.6,8.7,-7.0,3.4,.
O=C1C=CC(=O)c2c(O)c(N3CCN(CCOCCO)CC3)c(Br)c(O)c21,.,.,.,.,46.4*,.,11.1
CCC[n+]1c2ccccc2cc2ccccc21,.,-7.0,.,1.2,36.5*,-14.4,0.0
CCN(CC)c1ccc(C(=O)O)cc1,-0.4,-11.8,2.4,5.8,4.9,-9.4,.
O=C(COC(=O)c1n[nH]c2ccccc12)c1cccc(Br)c1,.,14.4,.,-0.7,37.5*,16.9,-30.5*
O=C1C(F)=CC(COC(c2ccccc2)(c2ccccc2)c2ccccc2)OC1n1cc(F)c(=O)[nH]c1=O (configuration not stated),.,.,.,.,39.9*,.,13.7
Nc1nc(N2CCN(c3ccccn3)CC2)nc2ccccc12,.,22.7,.,-2.3,-57.6,-6.5,-44.1*
c1nc(SSc2ncnc3nc[nH]c23)c2[nH]cnc2n1,.,.,.,.,-2.0,.,.
Cc1ccc(NC(=O)CSc2ccc(Br)cc2)cc1S(=O)(=O)N1CCOCC1,.,-4.9,.,.,-1.3,16.2,.
Cc1ccccc1C(=O)Nc1ccc2c(C#N)c3nc4ccccc4nc3n2c1,-0.3,18.7,4.1,3.8,37.1*,-10.6,6.7
C#CCN1C=C(C(=O)OCC)C(C)N(Cc2ccccc2I)S1(=O)=O (configuration not stated),.,.,.,.,2.8,.,.
COc1ccc(C(=O)/C=C/c2ccsc2)cc1CSCC(=O)O,.,-2.5,.,-1.6,35.7*,-3.1,-10.2
O=C(CN(c1ccccc1)S(=O)(=O)c1ccccc1)Nc1ccc(F)cc1,.,5.3,.,-1.3,-0.2,-5.2,.
CCOc1cc(N2CCOCC2)c(OCC)cc1NC(=O)c1nn(CC)c(=O)c2ccccc12,.,.,.,.,8.5,.,.
C=CS(=O)(=O)c1c2cc(OC)ccc2nc2ccc(OC)cc12,.,.,.,.,34.0,.,4.1
NC(=O)c1cccc(-c2cnc(N)c(C(=O)c3cccnc3)n2)c1,.,.,.,.,1.6,.,.
O=C(NCCN1CCOCC1)C(=O)NCC1OCCCN1S(=O)(=O)c1cc(F)ccc1F (configuration not stated),.,-3.7,.,-5.6,-5.2,0.1,.
O=C(O)c1ccc(-c2ccc(/C=c3/sc4nc5ccccc5n4c3=O)o2)cc1Cl,.,-1.0,.,2.1,45.0*,-4.8,-16.6
O=C(OCc1cccc(F)c1)c1cc2ccccc2cc1O,.,-2.0,.,3.9,-0.3,-3.4,.
SMILES,Hsp70 act,HSF-1 act,Tb hexokinase,HSP90 refold inh,HKDC1 inhibitor,HSF1 inhib,HKDC1 act conf
CCCC[n+]1c2ccccc2cc2ccccc21,.,7.9,.,4.2,41.9*,-11.0,-1.5
CCOC(=O)c1cc2c(nc1N)CCCC2,.,8.3,-21.7,-4.2,-8.1,0.9,.
CC(C)NC(=S)Nc1ccc(S(=O)(=O)Nc2ncccn2)cc1,-0.2,15.7,1.4,2.0,-13.2,-0.5,.
O=c1cc(O)c2sc(Nc3ccc(F)c(Cl)c3)nc2[nH]1,0.0,6.9,10.5,4.5,45.6*,-1.7,-19.9
CC(Sc1ccccc1)C(=O)NCC(c1ccco1)N1CCCCC1 (configuration not stated),.,8.8,.,.,-3.4,8.5,.
COc1ccc(-c2oc(NC(=O)CCl)c(C#N)c2-c2ccc(OC)cc2)cc1,-0.3,11.6,-10.1,6.9,46.1*,-5.9,20.9
CC(=O)Nc1ccc(NC(=O)c2c([N+](=O)[O-])cnn2C)cc1,.,3.1,.,-3.2,1.9,-0.2,.
CCOC(=O)c1c(C)sc2c1N(C(=O)CCl)c1cc(Cl)ccc1S2,-0.1,79.3*,-2.0,5.9,45.5*,66.7,21.6
Cc1nc2c(c(=O)c3ccccc3n2C)c(=O)n1-c1ccc(F)cc1,.,-11.1,-19.2,-3.2,51.4*,-0.3,52.9
